Source: PubChem BioAssay (several laboratories)
Shown are actives, neighbours in structure and some others; about 0.6% of the full set was active somewhere.
Tn7 DDE FP = inhibitors of Tn7 peptide binding to fibrin DD(E), primary screen, biochemical, fluorescence polarization, human fibrin, Tn7 probe | FP displacement of FITC-Tn7 peptide from fibrin DD(E); 0% = median of compound wells per plate | inhibition, % at 8.3 µM | 0.13% of 370,000 active | AID 720508, 2013;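 active = inhibition above the mean of compounds falling within the control limits plus 3 SD of them, cut at about 14% in these data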;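 also: 0% = plate median of compound wells and 100% = 10 µM Aha-Tn7 peptide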
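Assay system: human fibrin DD(E). Input: DD(E) 2 µM final. Medium: Tris buffer with calcium and detergent, pH 7.8. Compound dosing: single point at 8.3 µM. Timing: 10 min plus 3 h, room temperature. Technique: fluorescence polarization of the labelled Tn7 tracer. Read-out: percent inhibition. Replicates: singlicate testing.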
Keap1-Nrf2 PPI = Keap1-Nrf2 protein-protein interaction inhibitors, primary screen, biochemical, fluorescence polarization, single point | Kelch-like ECH-associated protein 1 (Homo sapiens), Q14145 | Keap1 Kelch-Nrf2 peptide fluorescence polarization, 1536-well | inhibition, % at 9.4 µM | 0.15% of 340,000 active; in the data active = inhibition above about 12%;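 also: human Keap1 Kelch domain with fluorescein labeled Nrf2 9mer peptide probe; 0% = neutral control wells and 100% = peptide positive control; higher means more block of Keap1 binding to Nrf2 peptide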
LANA DNA inh = inhibitors of KSHV C-LANA binding to DNA, primary screen, biochemical, fluorescence polarization, FAM-LBS DNA, MBP-C-LANA, single point; Kaposi's sarcoma herpesvirus LANA C-terminal domain (residues 932-1162) DNA binding; inhibition, % at 9 µM; 0.078% of 340,000 active; AID 504423, 2011;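 active = highest replicate inhibition at or above 60% at 9 µM, even if other replicates fall short; inactive = all replicates below 60% inhibition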;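 also: 0% = neutral control wells and 100% = 4 µM acridine orange control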
Tn6 DDE FP = inhibitors of Tn6 peptide binding to fibrin DD(E), primary screen, biochemical, fluorescence polarization, human fibrin, Tn6 probe; Fibrinogen beta chain (Homo sapiens), P02675; inhibition, % at 8.3 µM; Fibrin DD(E) TRITC-Tn6 fluorescence polarization displacement; 0.21% of 370,000 active;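 active = inhibition above a per-campaign cutoff: mean of compounds within control limits plus 3 SD, cut at about 15% in these data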;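 also: 0% = median of all compound wells on the plate and 100% = blocking peptide control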
Rtt109 Vps75 = inhibitors of C. albicans Rtt109/Vps75 HAT, primary screen, biochemical, ThioGlo CoA-SH fluorescence, plate reader | 0.16% of 330,000 active | Histone acetyltransferase RTT109 (Candida albicans (strain SC5314 / ATCC MYA-2876)), … | AID 540336, 2011 | purified Rtt109/Vps75, 4 h | inhibition, % at 34.9 µM;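 active = inhibition of at least 50% in every replicate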
Target sequence (Q5AAJ8 whole entry, looked up): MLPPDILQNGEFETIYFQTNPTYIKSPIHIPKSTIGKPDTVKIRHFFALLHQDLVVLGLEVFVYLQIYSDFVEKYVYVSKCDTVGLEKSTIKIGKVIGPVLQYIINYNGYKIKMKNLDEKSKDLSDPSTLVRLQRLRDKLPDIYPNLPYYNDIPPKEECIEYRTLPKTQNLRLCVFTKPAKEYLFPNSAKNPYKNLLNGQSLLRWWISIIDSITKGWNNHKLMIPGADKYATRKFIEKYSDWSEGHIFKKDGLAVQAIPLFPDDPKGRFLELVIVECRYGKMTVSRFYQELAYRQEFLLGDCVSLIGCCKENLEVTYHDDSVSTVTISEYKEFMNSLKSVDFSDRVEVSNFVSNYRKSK
Keap1 Kelch bind = Keap1 Kelch domain binders by thermal stabilisation, dose response, biophysical, thermal shift, RT-PCR instrument, cherry-pick | shares compounds with Keap1-Nrf2 PPI | 8% of 400 active | AID 651823, 2012 | delta Tm; hits give high values | max delta Tm, degrees C; in the data active = max delta Tm above about 0.48 degrees C
Dye-only ctr = Sypro Orange dye melt without protein, dose response, artefact control for Keap1-Nrf2 interaction inhibitor project, biochemical, thermal shift counterscreen, cherry-pick. 140 tested, under 10 active. delta Tm, degrees C (no concentration beside the values). Sypro Orange dye-only thermal melt, no protein, delta Tm; top dose 26 µM. AID 651858, 2012. shares compounds with Keap1-Nrf2 PPI;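 active = at highest dose tested, delta Tm positive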
* = called active by the depositor; ? = inconclusive; · = no result given.

SMILES	Tn7 DDE FP	Keap1-Nrf2 PPI	LANA DNA inh	Tn6 DDE FP	Rtt109 Vps75	Keap1 Kelch bind	others
Cc1ccc(NC(=O)CN2C(=O)NC3(CCCCCC3)C2=O)cc1Cl	-2.4	19.7*	-0.5	-8.2	9.3	-0.03
CCCCCCOC(=O)C(C#N)c1nc2ccccc2nc1N1CCOCC1 (stereo unspecified)	-5.2	19.5*	17.0	-5.0	-3.1	-0.12
Cc1ccc(Cn2c(=N)c(C(=O)NC3CCCC3)cc3c(=O)n4ccccc4nc32)cc1	·	15.6*	-0.8	·	-9.0	-0.15	Dye-only ctr=-26.7
CCOC(=O)c1c(NC(=O)COC(=O)c2ccc(Cl)nc2)sc(C(=O)N(C)C)c1C	-1.0	-3.9	-1.0	6.5	-1.7	·
Cc1ccccc1N1CCN(C(=O)CN2C(=O)CC(C)(C)S(=O)(=O)c3ccccc32)CC1	2.7	·	·	0.9	·	·
COC(=O)[C@H](Cc1ccccc1)NC(=O)[C@H]1C[C@@]2(N3CCCC3)c3ccccc3N(C(=O)OC(C)(C)C)[C@H]2N1C(=O)OC(C)(C)C	9.1	·	·	3.6	·	·
O=C1c2ccccc2-c2onc3ccc(Oc4ccccc4)c1c23	6.1	56.3*	10.5	4.7	-1.1	-0.07	Dye-only ctr=-30.3
O=C(Nc1ccc2nn(-c3ccccc3)nc2c1)c1ccc2c(c1)OCCO2	-3.9	-0.2	0.3	-3.5	-13.2	·
Nc1cccc2cc(S(=O)(=O)O)ccc12	-1.7	14.5*	73.4*	-2.0	0.9	0.24
CCOc1cc(C2C(C#N)=C(N)OC(C)=C2C(C)=O)cc(Br)c1O (stereo unspecified)	6.7	26.2*	47.0	4.0	5.1	-0.1
CCCCC1OC23CCCCC2C(C#N)(C(=N)O3)C1(C#N)C#N (stereo unspecified)	1.1	19.9*	41.9	3.6	-167.3	-0.15
CCOC(=O)c1c(C)oc2c1c(C=NCCO)c(O)c1ccccc12	4.4	22.6*	7.8	-2.1	52.5*	-0.18	Dye-only ctr=-28.7
Cc1ccc2nc3c(cc(C(=O)NC4CCCC4)c(=N)n3C3CCCCC3)c(=O)n2c1	-8.1	-2.9	-0.6	1.0	-8.4	·
CCCCOc1ccc(/C=C2/Sc3ccccc3C2=O)cc1	-4.1	13.0*	-0.2	-13.0	-6.2	-0.12
Cc1cc(C)c(C)c(S(=O)(=O)Nc2ccccc2C(=O)NN2CCOCC2)c1C	-5.1	1.8	-1.6	3.8	-4.5	·
O=C(NNc1ncnc2sccc12)c1ccc(Cl)cc1	-3.9	27.3*	16.4	1.2	0.0	-0.05
Cc1ccc(-n2c(SCC(=O)Nc3cccc4ccccc34)nnc2-c2cccs2)cc1	-3.5	·	·	-1.4	·	·
CCN(CC)C(=O)CC[C@H]1CC[C@]2(CCCN(Cc3nccs3)C2)O1	1.9	·	·	-1.8	·	·
CCCCC1OC23CCCCC2C(C#N)(C#N)C1(C#N)C(=N)O3 (stereo unspecified)	-0.7	24.3*	45.4	9.6	-1.4	-0.15	Dye-only ctr=-28.7
Cc1cc(=O)c2c([nH]1)c(C)cc1[nH]c(C)c(C)c12	-3.6	24.7*	50.8	-8.1	-45.9	-0.16	Dye-only ctr=-25.6
COc1coc(C(O)CN)cc1=O (stereo unspecified)	2.9	3.8	1.0	7.0	·	·
O=C(COC(=O)c1ccc2c(c1)C(=O)N(Cc1ccncc1)C2=O)Nc1cccc2ccccc12	4.3	-2.6	-1.4	6.4	11.9	·
COc1ccc(NC(=O)NS(=O)(=O)c2ccc(C)cc2)cn1	48.0*	77.2*	103.9*	11.4	2.3	-0.13
CCCCCC/C(C)=C1/SC(=S)NC1=O	-7.0	1.8	-2.4	-5.2	?	·
N#CCCN(CCC#N)C(=O)C1c2ccccc2Oc2ccccc21	10.4	63.5*	94.9*	58.6*	3.5	-0.18	Dye-only ctr=-32.3
SMILES	Tn7 DDE FP	Keap1-Nrf2 PPI	LANA DNA inh	Tn6 DDE FP	Rtt109 Vps75	Keap1 Kelch bind	others
CCOC(=O)[C@]12CCCC3=C1N(CCC3)C(=O)[C@@H](CC(=O)NCCCOC)C2	-6.2	·	·	-2.1	·	·
CCOC(=O)N1CCN(C(=O)C[C@H]2C[C@@]3(C(=O)OC)C(=C[C@H](COCc4ccccc4)O[C@@H]3C)N(Cc3ccco3)C2=O)CC1	-1.1	·	·	3.1	·	·
CC1CCN(c2ccc3c(c2)S(=O)(=O)c2ccccc2C3=O)CC1	6.0	20.9*	24.2	-6.1	-7.3	0.32
COc1ccc2c(=O)c3c(=O)n(Cc4ccco4)c(-c4ccccc4)nc3oc2c1	-3.2	-0.8	1.2	-1.0	·	·
Cc1ccc(Cn2cc(CN(C)S(=O)(=O)c3ccccc3Br)nn2)cc1	-5.5	·	·	-0.1	·	·
COc1ccc(C(=O)NN=C2CCCC2)cc1	1.2	-2.7	-1.6	3.0	4.4	·
CCOC(=O)N1CCN(Cc2ccccc2F)CC1	-4.1	-0.4	-0.2	2.4	-18.9	·
Cc1cc(C)c2nc3sc(C(=O)N4CCOCC4)c(N)c3cc2c1	2.3	13.7*	-1.1	4.4	17.3	-0.17
CC(=O)Nc1cccc(C(=O)OC(C)C(=O)N2CCc3ccccc32)c1 (stereo unspecified)	0.2	5.3	-0.5	-2.1	-8.7	·
Cc1nc2ccccc2n2c(O)c(CC(=O)O)cc12	1.0	21.6*	58.5	7.0	-38.4	0.46*
Cc1ccc(C(=O)NCC(=O)OCC(=O)Nc2cc(C)c(C)cc2[N+](=O)[O-])cc1	-4.1	0.8	-1.9	-1.4	6.5	·
Cc1ccc(-n2c(SCC(=O)c3ccc(-c4ccccc4)cc3)nnc2-c2ccc(C(C)(C)C)cc2)cc1	5.3	·	·	-3.2	·	·
CCN(CC)c1ccc(C2NC(=O)c3ccccc3N2)cc1 (stereo unspecified)	11.0	-0.5	-0.4	-1.8	-2.4	·
CC(C(=O)O)N1C(=O)/C(=C/C=C/c2ccco2)SC1=S (stereo unspecified)	1.4	13.4*	103.8*	-3.0	28.0	0.77*	Dye-only ctr=-29
Nc1nc(SCC(=O)Nc2cc(C(F)(F)F)ccc2N2CCOCC2)n[nH]1	2.9	14.3*	0.0	3.8	-3.6	-0.07	Dye-only ctr=-26.8
N#Cc1ccc(Cn2ccc3ccc(-c4ccc5ccn(C(=O)C6CC6)c5c4)cc32)cc1	7.8	·	·	4.8	·	·
CC(C)(C)OC(=O)NC(Cc1ccccc1)C1CC(C#N)C(=O)O1 (stereo unspecified)	1.8	·	·	4.9	·	·
N=c1c(C(=O)NC2CCCC2)cc2c(=O)n3ccccc3nc2n1C1CCCCC1	2.5	17.2*	16.5	8.6	-367.4	-0.06
